According to ChEMBL document CHEMBL1125418, “Antimycobacterial activity of a series of pyrazinoic acid esters” (1992):

Columns and labels:
[1] = test system: Mycobacterium tuberculosis; test: In vitro activity against Mycobacterium. tuberculosis (strain type-BUR)at pH 5.8; type: functional
[2] = test system: Mycobacterium tuberculosis; test: In vitro activity against Mycobacterium. tuberculosis (strain type-BUR)at pH 6.6; type: functional
In short: (§1)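 Twofold serial dilutions (200–3.12 µg/mL) in 7H10 agar with 10% OADC enrichment at pH 6.6, in compartmented plates. Plates were stored at 4 °C and used within 24–48 h. A no-drug compartment served as control for each isolate. Plates were incubated for 4 weeks at 37 °C. MIC was the lowest concentration giving 99% (2 log) growth inhibition.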

[3] = test system: Mycobacterium tuberculosis; test: In vitro activity against Mycobacterium. tuberculosis (strain type-ATCC 35828)at pH 6.6; type: functional; in short: as §1
Mycobacterium kansasii [4] = test: In vitro activity against Mycobacterium. kansasii (strain type-SWK)at pH 5.8; type: functional
In short: (§2)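 Pyrazinamide-resistant isolate SWK tested on Middlebrook 7H10 agar plus 10% OADC adjusted to pH 5.8. Compartmented plates hold 2-fold dilutions from 200 to 3.12 µg/mL, prepared 24–48 h before use and kept at 4 °C, with a drug-free compartment. Incubation was 37 °C for 4 weeks. MIC is the lowest level causing 99% (2 log) growth inhibition.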

[5] = test system: Mycobacterium tuberculosis; test: In vitro activity against Mycobacterium. tuberculosis (strain type-ATCC 35828)at pH 5.8; type: functional
In short: (§3)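 Middlebrook 7H10 agar plus 10% OADC at pH 5.8 in compartmented plates, with serial twofold dilutions from 200 to 3.12 µg/mL. Plates were prepared 24–48 h before use and stored at 4 °C. A drug-free compartment was included per isolate. Incubation was 37 °C for 4 weeks. MIC was the lowest level producing 99% (2 log) inhibition of growth.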

Mycobacterium kansasii [6] = test: In vitro activity against Mycobacterium. kansasii (strain type-SWK).at pH 6.6; type: functional
In short: (§4)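 MIC for pyrazinamide-resistant isolate SWK by agar dilution in Middlebrook 7H10 with 10% OADC at pH 6.6. Serial 2-fold dilutions run 200–3.12 µg/mL in compartmented plates prepared 24–48 h in advance and stored at 4 °C. A drug-free control is included. Plates were held at 37 °C for 4 weeks. The endpoint is 99% (2 log) inhibition of growth.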

[7] = test system: Mycobacterium tuberculosis; test: In vitro activity against Mycobacterium strain ATCC 35828 (Mycobacterium tuberculosis); type: functional
In short: (§5)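 Agar dilution in compartmented plates of Middlebrook 7H10 agar with 10% OADC, adjusted to pH 5.8 or pH 6.6. Twofold compound dilutions spanned 200–3.12 µg/mL. Plates were made 24–48 h ahead and held at 4 °C. MIC (µg/mL) was the lowest concentration giving 99% (2 log) growth inhibition.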

[8] = test system: Mycobacterium tuberculosis; test: In vitro inhibitory activity against Mycobacterium strain BUR (Mycobacterium tuberculosis)
[9] = test system: Mycobacterium tuberculosis; test: (§6) In vitro inhibitory activity against Mycobacterium tuberculosis (strain type-BUR) at pH 5.8
[10] = test system: Mycobacterium tuberculosis; test: In vitro activity against Mycobacterium strains on DOL (Mycobacterium tuberculosis)
[11] = test system: Mycobacterium tuberculosis; test: In vitro inhibitory activity against Mycobacterium tuberculosis (strain type-ATCC 35828) at pH 5.8; type: functional; in short: as §3
[12] = test system: Mycobacterium tuberculosis; test: In vitro inhibitory activity against Mycobacterium tuberculosis (strain type-ATCC 35828)at pH 6.6; type: functional; in short: as §1
[13] = test system: Mycobacterium tuberculosis; test: In vitro inhibitory activity against Mycobacterium strain DUB (Mycobacterium tuberculosis)
[14] = test system: Mycobacterium tuberculosis; test: In vitro inhibitory activity against Mycobacterium strain GLA (Mycobacterium tuberculosis); type: functional; in short: as §5
Mycobacterium kansasii [15] = test: In vitro activity inhibitory against Mycobacterium. kansasii (strain type-SWK) at pH 5.8; type: functional; in short: as §2
Mycobacterium kansasii [16] = test: In vitro inhibitory activity inhibitory against Mycobacterium. kansasii (strain type-SWK) at pH 6.6; type: functional; in short: as §4
Mycobacterium kansasii [17] = test: In vitro activity against Mycobacterium strain SWK (Mycobacterium kansasii); type: functional
In short: (§7)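 Agar dilution MIC against pyrazinamide-resistant clinical isolates on Middlebrook 7H10 agar with 10% OADC at pH 5.8 or pH 6.6. Serial 2-fold dilutions span 200–3.12 µg/mL in compartmented plates made 24–48 h ahead and stored at 4 °C. Each isolate has a drug-free control. Plates were incubated at 37 °C for 4 weeks. MIC is the lowest concentration giving 99% (2 log) growth inhibition.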

[18] = test system: Mycobacterium tuberculosis; test: In vitro inhibitory activity against Mycobacterium tuberculosis (strain type-H37Rv) at pH 6.6; type: functional
[19] = test system: Mycobacterium tuberculosis; test: In vitro inhibitory activity against Mycobacterium tuberculosis (strain type-BUR) at pH 6.6; type: functional; in short: as §1
[20] = test system: Mycobacterium tuberculosis; test: In vitro inhibitory activity against Mycobacterium tuberculosis (strain type-H37Rv) at pH 5.8; type: functional; in short: as §3
[21] = test system: Mycobacterium tuberculosis; test: In vitro inhibitory activity against Mycobacterium strain LEL (Mycobacterium tuberculosis); type: functional; in short: as §5
[22] = test system: Mycobacterium tuberculosis; test: In vitro inhibitory activity against Mycobacterium strain MCQ (Mycobacterium tuberculosis)
[23] = test system: Mycobacterium tuberculosis; test: In vitro activity against Mycobacterium strains on SMA (Mycobacterium tuberculosis)
[24] = test system: Mycobacterium tuberculosis; test: In vitro inhibitory activity against Mycobacterium strain WOO (Mycobacterium tuberculosis)
[25] = test system: Mycobacterium tuberculosis; test: (§8) In vitro activity against Mycobacterium strain DOU (Mycobacterium tuberculosis)
[26] = test system: Mycobacterium tuberculosis; test: In vitro inhibitory activity against Mycobacterium strain ING (Mycobacterium tuberculosis); type: functional; in short: as §5
Mycobacterium kansasii [27] = test: In vitro activity against Mycobacterium strain SCH (Mycobacterium kansasii); type: functional; in short: as §7
[28] = test system: Mycobacterium tuberculosis; test: In vitro inhibitory activity against Mycobacterium strains on BAK (Mycobacterium tuberculosis)
Mycobacterium kansasii [29] = test: In vitro activity against Mycobacterium. kansasii (strain type-SWK).at pH 5.8; type: functional; in short: as §2
[30] = test system: Mycobacterium tuberculosis; test: In vitro activity against Mycobacterium. tuberculosis (strain type-H37Rv) at pH 5.8; type: functional
[31] = test system: Mycobacterium tuberculosis; test: In vitro activity against Mycobacterium. tuberculosis (strain type-H37Rv) at pH 6.6; type: functional
[32] = test system: Mycobacterium tuberculosis; test: as §6; type: functional; in short: as §3
[33] = test system: Mycobacterium tuberculosis; test: In vitro inhibitory activity against Mycobacterium tuberculosis (strain type-ATCC 35828) at pH 6.6; type: functional; in short: as §1
Mycobacterium kansasii [34] = test: In vitro inhibitory activity against Mycobacterium kansasii (strain type-SWK) at pH 6.6; type: functional; in short: as §4
Mycobacterium kansasii [35] = test: In vitro inhibitory activity against Mycobacterium kansasii (strain type-SWK) at pH 5.8; type: functional; in short: as §2
[36] = test system: Mycobacterium tuberculosis; test: In vitro activity against Mycobacterium strain BAK (Mycobacterium tuberculosis); type: functional
[37] = test system: Mycobacterium tuberculosis; test: In vitro activity against Mycobacterium strain BUR (Mycobacterium tuberculosis); type: functional; in short: as §5
[38] = test system: Mycobacterium tuberculosis; test: In vitro activity against Mycobacterium strain CES (Mycobacterium tuberculosis); type: functional; in short: as §5
[39] = test system: Mycobacterium tuberculosis; test: In vitro activity against Mycobacterium strain DOL (Mycobacterium tuberculosis); type: functional; details: Mycobacterium tuberculosis; read-out: MIC
[40] = test system: Mycobacterium tuberculosis; test: as §8; type: functional; in short: as §5
Mycobacterium kansasii [41] = test: In vitro activity against Mycobacterium. kansasii (strain type-SWK)at pH 6.6; type: functional; in short: as §4
[42] = test system: Mycobacterium tuberculosis; test: In vitro activity against Mycobacterium strain GLA (Mycobacterium tuberculosis); type: functional
[43] = test system: Mycobacterium tuberculosis; test: In vitro activity against Mycobacterium strain ING (Mycobacterium tuberculosis); type: functional; in short: as §5
[44] = test system: Mycobacterium tuberculosis; test: In vitro activity against Mycobacterium strain LEL (Mycobacterium tuberculosis); type: functional
[45] = test system: Mycobacterium tuberculosis; test: In vitro activity against Mycobacterium strain MCQ (Mycobacterium tuberculosis); type: functional; in short: as §5
[46] = test system: Mycobacterium tuberculosis; test: In vitro activity against Mycobacterium strain SMA (Mycobacterium tuberculosis); type: functional; details: Mycobacterium tuberculosis; read-out: MIC
[47] = test system: Mycobacterium tuberculosis; test: In vitro activity against Mycobacterium strain WOO (Mycobacterium tuberculosis); type: functional; in short: as §5
[48] = test system: Mycobacterium tuberculosis; test: In vitro activity against Mycobacterium strain DUB (Mycobacterium tuberculosis); type: functional; details: Mycobacterium tuberculosis; read-out: MIC
[49] = Mycobacterium tuberculosis, read-out: MIC

Measured: MIC

CC(C)(C)c1ccc(OC(=O)c2cnccn2)cc1
25 µg/mL: [1]; [49] | [3] | Mycobacterium kansasii [4] | [5]
50 µg/mL: [2]

O=C(OCCBr)c1cnccn1
> 200 µg/mL: [2] | [3] | Mycobacterium kansasii [6]

NC(=O)c1cnccn1 [PYRAZINAMIDE]
200 µg/mL: [19]
>200 µg/mL: [18]
> 200 µg/mL: [7] | [11] | [12] | Mycobacterium kansasii [15] | Mycobacterium kansasii [16] | Mycobacterium kansasii [17] | [21] | Mycobacterium kansasii [27]
25 µg/mL: [8] | [9] | [10] | [22] | [25]
12.5 µg/mL: [14] | [20] | [26]
50 µg/mL: [13] | [23] | [24] | [28]

O=C(Oc1ccc([N+](=O)[O-])cc1)c1cnccn1
200 µg/mL: [3] | Mycobacterium kansasii [6]
50 µg/mL: [31]; [49]
25 µg/mL: Mycobacterium kansasii [29] | [5]
12.5 µg/mL: [1]; [49] | [30]; [49]

O=C(O)c1cnccn1 [PYRAZINOIC ACID]
> 200 µg/mL: [33] | Mycobacterium kansasii [34] | [19] | Mycobacterium kansasii [35]
50 µg/mL: [32] | [20]
100 µg/mL: [11]
200 µg/mL: [18]; [49]

Cc1ccc(OC(=O)c2cnccn2)cc1
100 µg/mL: [2]
12.5 µg/mL: [7] | [36] | [37] | [1] | [38] | [40] | Mycobacterium kansasii [4] | Mycobacterium kansasii [17] | [30] | [44] | [5] | Mycobacterium kansasii [27]
200 µg/mL: [3] | Mycobacterium kansasii [41]
25 µg/mL: [31] | [43] | [46] | [47] | [48]
6.25 µg/mL: [39] | [42] | [45]
